Test results published in ChEMBL document CHEMBL1135117, “Identification of potent and selective oxytocin antagonists. Part 2: further investigation of benzofuran derivatives” (Bioorg Med Chem Lett, 2002).

What was measured:
[1] = target: T1, Oxytocin receptor (Homo sapiens, UniProt P30559); assay: Displacement of 3[H]oxytocin from human oxytocin receptor
T1 sequence (P30559 whole entry): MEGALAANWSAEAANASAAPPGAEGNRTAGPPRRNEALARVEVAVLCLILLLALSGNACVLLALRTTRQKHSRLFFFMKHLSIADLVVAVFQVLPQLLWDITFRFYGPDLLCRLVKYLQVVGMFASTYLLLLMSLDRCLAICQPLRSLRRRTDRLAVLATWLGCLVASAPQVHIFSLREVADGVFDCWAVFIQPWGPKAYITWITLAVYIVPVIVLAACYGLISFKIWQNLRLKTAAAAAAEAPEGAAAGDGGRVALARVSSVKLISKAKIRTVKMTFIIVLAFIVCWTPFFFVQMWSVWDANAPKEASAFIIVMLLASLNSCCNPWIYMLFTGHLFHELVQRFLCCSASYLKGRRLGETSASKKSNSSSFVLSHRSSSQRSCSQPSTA

[2] = Compound was tested for its half life in dog; type: ADME, organism-based, Canis lupus familiaris; details: in vivo
[3] = Bioavailability in dog; type: ADME, organism-based, Canis lupus familiaris; details: in vivo
[4] = Compound was tested for plasma clearance in rat; type: ADME, organism-based
[5] = Compound was tested for plasma clearance in dog; type: ADME, organism-based, Canis lupus familiaris
[6] = Compound was tested for its half life in rat; type: ADME, organism-based; details: in vivo
[7] = Bioavailability in rat; type: ADME, organism-based; details: in vivo
[8] = target: Vasopressin V1a receptor (Homo sapiens, UniProt P37288); assay: Compound was tested for its ability to displace vasopressin from human Vasopressin V1a receptor
Sequence of Vasopressin V1a receptor (P37288 whole entry): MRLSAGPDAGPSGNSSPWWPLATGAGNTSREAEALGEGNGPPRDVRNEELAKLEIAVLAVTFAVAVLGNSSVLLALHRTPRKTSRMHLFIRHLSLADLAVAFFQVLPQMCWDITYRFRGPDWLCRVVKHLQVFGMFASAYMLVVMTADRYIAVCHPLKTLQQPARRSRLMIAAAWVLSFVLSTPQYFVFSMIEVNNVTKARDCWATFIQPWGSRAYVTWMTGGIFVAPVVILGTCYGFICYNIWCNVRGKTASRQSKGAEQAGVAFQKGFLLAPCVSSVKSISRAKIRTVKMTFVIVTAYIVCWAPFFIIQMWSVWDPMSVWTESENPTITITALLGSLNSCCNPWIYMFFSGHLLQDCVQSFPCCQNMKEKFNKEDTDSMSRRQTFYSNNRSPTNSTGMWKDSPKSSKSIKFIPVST

[9] = target: T2, Oxytocin receptor (Homo sapiens) (UniProt P30559); assay: Tested for ratio of displacement of 3H oxytocin from human OT in presence and absence of 50 mg/mL human serum albumin
T2 sequence (whole entry): T1 sequence (P30559 whole entry)
Summary of the method: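 Displacement of [3H]oxytocin from human OT receptor, with IC50 measured with and without 50 mg/mL human serum albumin. The radioligand was made up in buffer containing 100 mg/mL HSA, a pre-dilution level. The value is the ratio of the IC50 with HSA to the IC50 without HSA.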

[10] = target: Albumin (Homo sapiens, UniProt P02768); assay: Compound was tested for Serum albumin binding
Sequence of Albumin (P02768 whole entry): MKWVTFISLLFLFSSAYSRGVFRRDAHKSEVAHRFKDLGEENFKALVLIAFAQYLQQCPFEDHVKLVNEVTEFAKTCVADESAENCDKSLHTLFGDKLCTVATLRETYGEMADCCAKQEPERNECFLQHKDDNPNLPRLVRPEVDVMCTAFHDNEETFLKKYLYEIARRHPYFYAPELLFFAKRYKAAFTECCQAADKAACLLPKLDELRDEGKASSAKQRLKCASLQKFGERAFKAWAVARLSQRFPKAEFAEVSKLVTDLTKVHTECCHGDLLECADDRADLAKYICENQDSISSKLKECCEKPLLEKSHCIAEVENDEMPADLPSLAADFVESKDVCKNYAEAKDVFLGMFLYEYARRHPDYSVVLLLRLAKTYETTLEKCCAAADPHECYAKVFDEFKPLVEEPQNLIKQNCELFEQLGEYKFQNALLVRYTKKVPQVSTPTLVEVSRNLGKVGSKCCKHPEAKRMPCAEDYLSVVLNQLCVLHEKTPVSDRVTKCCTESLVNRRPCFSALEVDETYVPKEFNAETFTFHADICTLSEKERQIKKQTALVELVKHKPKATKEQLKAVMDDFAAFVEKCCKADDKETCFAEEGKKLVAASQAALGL

[11] = Tested for the pharmacokinetic parameter in rat and expressed as area under curve; type: ADME, organism-based; parameters: concentration or dose not given beside the values; details: in vivo
[12] = Compound was tested for half life in dog; type: ADME, organism-based, Canis lupus familiaris; details: in vivo
[13] = Tested for plasma clearance in dog; type: ADME, organism-based, Canis lupus familiaris
[14] = Tested for lipophilicity; type: physicochemical; details: octanol/water
[15] = target: T3, Oxytocin receptor (Rattus norvegicus, UniProt P70536); assay: Compound was tested for displacement of 3[H] oxytocin from rat OT receptor (in vitro)
T3 sequence (P70536 whole entry): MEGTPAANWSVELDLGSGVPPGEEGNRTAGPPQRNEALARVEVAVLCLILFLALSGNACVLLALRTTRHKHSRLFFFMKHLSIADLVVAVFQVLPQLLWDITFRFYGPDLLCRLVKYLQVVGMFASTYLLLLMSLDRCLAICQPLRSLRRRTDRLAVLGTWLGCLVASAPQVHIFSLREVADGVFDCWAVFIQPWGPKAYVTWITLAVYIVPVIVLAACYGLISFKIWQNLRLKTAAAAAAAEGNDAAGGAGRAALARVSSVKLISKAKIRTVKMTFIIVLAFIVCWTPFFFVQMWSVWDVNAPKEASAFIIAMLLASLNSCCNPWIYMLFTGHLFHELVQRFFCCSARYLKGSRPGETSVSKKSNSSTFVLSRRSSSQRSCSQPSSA
Summary of the method: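 Myometrium from rats that littered within 2 h, homogenised in sucrose buffer; membrane fraction pelleted at 48,000g, 4 °C. Filtration binding with [3H]oxytocin at 1 nM in 50 mM HEPES, 10 mM MgCl2, pH 7.4, plus competing ligand. Incubation 1 h at room temperature, then GF/C filtration, ice-cold buffer washes, scintillation counting of bound label.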

[16] = species: Rattus norvegicus; assay: Serum concentration for 50% inhibition of uterine contractility response to oxytocin in rat; type: functional, organism-based
Summary of the method: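 Adult female AHA rats pre-treated 18 h with diethylstilboestrol (250 µg/kg ip, corn oil), anaesthetised with pentobarbitone (60 mg/kg ip); uterine tension ~2 g. OT 0.3 µg/kg iv given 3–180 min after a single iv bolus of antagonist (DMSO/PEG200/water 20:50:30). Response = 10-min area under the contraction–time curve. Plasma drug measured by mass spectrometry in serial blood samples.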

[17] = Compound was tested for its lipophilicity; type: physicochemical; details: octanol/water
[18] = Clearance in rat; type: ADME, organism-based; details: in vivo
[19] = Compound was tested for lipophilicity; type: physicochemical; details: octanol/water

Row | Structure (SMILES) | Ki [1] | half-life [2] | clearance [4] | half-life [6] | bioavailability [7] | Binding [10] | other results
1 | O=C(Cn1cc(C(F)(F)F)ccc1=O)NCc1cc2cc(C(=O)N3CCC(N4C(=O)OCc5c(F)cccc54)CC3)ccc2o1 | 0.1 µM | – | – | – | – | – | –
2 | Cn1c(CNC(=O)Cn2cc(C(F)(F)F)ccc2=O)cc2ccc(C(=O)N3CCC(N4C(=O)OCc5ccccc54)CC3)cc21 | 0.0501 µM | – | – | – | – | – | –
3 | O=C(Cn1cnc(C(F)(F)F)cc1=O)NCc1cc2cc(C(=O)N3CCC(N4C(=O)OCc5ccccc54)CC3)ccc2o1 | 0.00398 µM | 1.6 h | 20 mL/min/kg | 0.8 h | 14% | – | bioavailability [3]: 34%; clearance [5]: 6 mL/min/kg; Ki [8]: 3.98 µM
4 | O=C(c1ccc2oc(CN3CCC[C@@H](n4cc(C(F)(F)F)ccc4=O)C3)cc2c1)N1CCC(N2C(=O)OCc3ccccc32)CC1 | 0.0251 µM | – | 28 mL/min/kg | 0.6 h | – | 96% | bioavailability [3]: 2%; HSA shift [9]: 222; AUC [11]: 150 ng·h/mL
5 | CCOc1ccn(CC(=O)NCc2cc3cc(C(=O)N4CCC(N5C(=O)OCc6ccccc65)CC4)ccc3o2)c(=O)n1 | 0.002 µM | – | 35 mL/min/kg | 0.8 h | 2% | – | half-life [12]: 1.9 h; clearance [13]: 12 mL/min/kg; bioavailability [3]: 43%; Ki [8]: 1.58 µM
6 | O=C(Cn1cc(C(F)(F)F)ccc1=O)NCc1cc2cc(C(=O)N3CCC(N4C(=O)OCc5ccc(Cl)cc54)CC3)ccc2o1 | 0.00316 µM | – | 21 mL/min/kg | 1 h | 35% | – | –
7 | O=C(Cn1cc(C(F)(F)F)ccc1=O)NCc1cc2cc(C(=O)N3CCC(N4C(=O)CCc5ccccc54)CC3)ccc2o1 | 0.0251 µM | – | 13 mL/min/kg | 1.1 h | 44% | – | –
8 | COc1cccn(CC(=O)NCc2cc3cc(C(=O)N4CCC(N5C(=O)OCc6ccccc65)CC4)ccc3o2)c1=O | 0.00251 µM | 1.1 h | 22 mL/min/kg | 1.2 h | 3% | – | bioavailability [3]: 68%; clearance [5]: 19 mL/min/kg; Ki [8]: 1.58 µM
9 | Cn1ncc2c(=O)n(CC(=O)NCc3cc4cc(C(=O)N5CCC(N6C(=O)OCc7ccccc76)CC5)ccc4o3)cnc21 | 0.00126 µM | 1 h | – | – | – | – | bioavailability [3]: 36%; clearance [5]: 11 mL/min/kg
10 | O=C(c1ccc2oc(-c3cccc(Cn4cc(C(F)(F)F)ccc4=O)c3)cc2c1)N1CCC(N2C(=O)OCc3ccccc32)CC1 | 0.794 µM | – | 7 mL/min/kg | 2.2 h | > 45% | 98% | AUC [11]: 5700 ng·h/mL
11 | O=C(Cn1ccccc1=O)NCc1cc2cc(C(=O)N3CCC(N4C(=O)OCc5ccccc54)CC3)ccc2o1 | 0.00631 µM | 0.5 h | – | – | – | – | clearance [5]: 34 mL/min/kg
12 | O=C(Cn1cc(C(F)(F)F)ccc1=O)NCc1cc2cc(C(=O)N3CCC(N4C(=O)OCc5ccccc54)CC3)c(F)cc2o1 | 0.00794 µM | – | 21 mL/min/kg | 1.3 h | 15% | – | –
13 | O=C(Cn1ccc(-c2ccccc2)nc1=O)NCc1cc2cc(C(=O)N3CCC(N4C(=O)OCc5ccccc54)CC3)ccc2o1 | 0.001 µM | 1.3 h | – | – | – | – | clearance [5]: 9 mL/min/kg
14 | O=C(c1ccc2oc(CN3CCCC[C@H]3Cn3cc(C(F)(F)F)ccc3=O)cc2c1)N1CCC(N2C(=O)OCc3ccccc32)CC1 | 0.01 µM | – | – | – | – | 98% | HSA shift [9]: 90
15 | O=C(Cn1cc(C(F)(F)F)ccc1=O)NCc1nc2ccc(C(=O)N3CCC(N4C(=O)OCc5ccccc54)CC3)cc2s1 | 0.01 µM | – | – | – | – | – | –
16 | O=C(Cn1cc(C(F)(F)F)ccc1=O)NCc1nc2cc(C(=O)N3CCC(N4C(=O)OCc5ccccc54)CC3)ccc2s1 | 0.0794 µM | – | – | – | – | – | –
17 | O=C(Cn1cc(C(F)(F)F)ccc1=O)NCc1cc2cc(C(=O)N3CCC(N4C(=O)OCc5cc(F)ccc54)CC3)ccc2o1 | 0.00631 µM | – | 17 mL/min/kg | 0.9 h | 18% | – | –
18 | O=C(c1ccc2oc(-c3cncc(Cn4cc(C(F)(F)F)ccc4=O)c3)cc2c1)N1CCC(N2C(=O)OCc3ccccc32)CC1 | 0.0631 µM | – | 7 mL/min/kg | 1.4 h | 41% | 96% | HSA shift [9]: 17; AUC [11]: 5400 ng·h/mL
19 | O=C(c1ccc2oc(-c3cc(Cn4cc(C(F)(F)F)ccc4=O)ccn3)cc2c1)N1CCC(N2C(=O)OCc3ccccc32)CC1 | > 3.16 µM | – | – | – | – | 96% | –
20 | O=C(Cn1cc(C(F)(F)F)ccc1=O)NCc1cc2cc(C(=O)N3CCC(N4C(=O)OCc5ccccc54)CC3)cnc2o1 | 0.00316 µM | – | 26 mL/min/kg | 0.6 h | 2% | 86.2% | logD [14]: 1.85; IC50 [15]: 0.744 µM; HSA shift [9]: 19; IC50 [16]: 0.02 µM
21 | COc1cc(OC2CCN(C(C)=O)CC2)ccc1C(=O)N1CCC(N2C(=O)OCc3ccccc32)CC1 | 0.00631 µM | 1.1 h | 51 mL/min/kg | 1.1 h | 55% | 83.7% | bioavailability [3]: 29%; clearance [5]: 13 mL/min/kg; logD [17]: 1.66; IC50 [16]: 0.025 µM; Ki [8]: > 2 µM
22 | O=C(Cn1ccc2ccccc2c1=O)NCc1cc2cc(C(=O)N3CCC(N4C(=O)OCc5ccccc54)CC3)ccc2o1 | 0.00631 µM | 1.1 h | 10 mL/min/kg | 0.8 h | 17% | – | clearance [5]: 6 mL/min/kg
23 | O=C(c1ccc2oc(-c3cccc(Cn4cc(C(F)(F)F)ccc4=O)n3)cc2c1)N1CCC(N2C(=O)OCc3ccccc32)CC1 | 0.01 µM | – | 12 mL/min/kg | 1.2 h | 22% | 98% | HSA shift [9]: 87; AUC [11]: 1500 ng·h/mL
24 | O=C(Cn1cc(C(F)(F)F)ccc1=O)NCc1cc2ccc(C(=O)N3CCC(N4C(=O)OCc5ccccc54)CC3)cc2o1 | 0.1 µM | – | – | – | – | – | –
25 | O=C(Cn1cc(C(F)(F)F)ccc1=O)NCc1cc2cc(C(=O)N3CCC(N4C(=O)OCc5ccc(F)cc54)CC3)ccc2o1 | 0.00631 µM | – | – | – | – | – | –
26 | O=C(Cn1cc(C(F)(F)F)ccc1=O)NCc1cc2cc(C(=O)N3CCC(N4C(=O)OCc5cccc(F)c54)CC3)ccc2o1 | 0.00794 µM | – | 11 mL/min/kg | 1.2 h | 67% | – | –
27 | O=C(Cn1ccc(N2CCOCC2)nc1=O)NCc1cc2cc(C(=O)N3CCC(N4C(=O)OCc5ccccc54)CC3)ccc2o1 | 0.000501 µM | 1.2 h | 17 mL/min/kg | 0.8 h | < 1% | – | bioavailability [3]: 2%; clearance [5]: 11 mL/min/kg
28 | O=C(c1ccc2oc(CN3CCC(n4cc(C(F)(F)F)ccc4=O)CC3)cc2c1)N1CCC(N2C(=O)OCc3ccccc32)CC1 | 0.794 µM | – | – | 1.7 h | 79% | 93% | clearance [18]: 6 mL/min/kg; HSA shift [9]: 4; AUC [11]: 12000 ng·h/mL
29 | O=C(Cn1cc(C(F)(F)F)ccc1=O)NCc1cc2cc(C(=O)N3CCC(N4C(=O)OCc5ccccc54)CC3)ccc2o1 | 0.002 µM | 1.5 h | 10 mL/min/kg | 1 h | 16% | 96.2% | clearance [13]: 8 mL/min/kg; bioavailability [3]: 51%; logD [19]: 2.16; IC50 [15]: 3.04 µM; HSA shift [9]: 46; IC50 [16]: 0.02 µM; Ki [8]: 1.26 µM
